From ChEMBL document CHEMBL2163220 (J Med Chem, 2012) come the findings set out here.

Activity calls are given as the source filed them. The rule behind the calls is not given here.

For one experiment, the system named is LNCaP (Homo sapiens). Nature of the experiment: Effect on androgen receptor gene expression in human LNCaP cells at 1 or 2.5 uM incubated for 24 hrs by RT-PCR.
Experiment [1] has as its target T1, Androgen receptor (Homo sapiens) (UniProt P10275).
T1 sequence (whole entry): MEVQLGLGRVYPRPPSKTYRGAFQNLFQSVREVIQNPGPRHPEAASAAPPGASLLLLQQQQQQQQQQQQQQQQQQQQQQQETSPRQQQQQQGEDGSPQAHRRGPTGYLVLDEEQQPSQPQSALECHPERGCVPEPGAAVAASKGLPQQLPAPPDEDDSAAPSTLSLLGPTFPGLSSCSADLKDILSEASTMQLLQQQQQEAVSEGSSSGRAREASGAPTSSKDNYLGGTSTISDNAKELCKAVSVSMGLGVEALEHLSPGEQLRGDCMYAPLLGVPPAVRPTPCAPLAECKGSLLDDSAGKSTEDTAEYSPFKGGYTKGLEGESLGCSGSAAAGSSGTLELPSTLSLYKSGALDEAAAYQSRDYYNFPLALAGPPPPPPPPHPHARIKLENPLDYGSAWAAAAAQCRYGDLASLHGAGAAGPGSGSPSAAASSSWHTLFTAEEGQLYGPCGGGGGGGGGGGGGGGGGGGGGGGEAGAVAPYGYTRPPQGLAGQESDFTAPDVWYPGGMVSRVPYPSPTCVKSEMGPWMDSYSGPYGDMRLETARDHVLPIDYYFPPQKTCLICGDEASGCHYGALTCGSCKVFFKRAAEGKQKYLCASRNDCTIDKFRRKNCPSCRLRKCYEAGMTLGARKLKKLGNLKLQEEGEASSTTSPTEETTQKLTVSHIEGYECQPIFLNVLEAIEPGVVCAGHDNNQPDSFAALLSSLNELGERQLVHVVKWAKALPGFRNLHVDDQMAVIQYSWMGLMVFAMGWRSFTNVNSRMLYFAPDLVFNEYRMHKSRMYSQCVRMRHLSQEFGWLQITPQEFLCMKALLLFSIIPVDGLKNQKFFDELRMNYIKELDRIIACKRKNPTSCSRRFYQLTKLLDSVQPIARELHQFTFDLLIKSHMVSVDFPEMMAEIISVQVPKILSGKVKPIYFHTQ
Nature of the experiment: Agonist activity at androgen receptor expressed in human PC3 cells assessed as stimulation of receptor transactivation at 0.1 to 1 uM by luciferase reporter gene assay. It is filed as functional, cell-based. The note with it: PC-3. The gist of the method: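 Full-length wild-type or mutant AR plasmid transiently transfected into PC-3 cells with MMTV-luc and Renilla luciferase reporters. Cells treated with DMSO vehicle or compound at 0.1 and 1 μM, alone or with 0.1 nM DHT. Luciferase read as relative luciferase units. Run in triplicate.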

For experiment [2], the target named is T1, Androgen receptor (Homo sapiens). Nature of the experiment: Antagonist activity at androgen receptor in human LNCaP cells assessed as increase in Maspin promoter activity by luciferase reporter gene assay. The format is functional, cell-based. Summed up: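 LNCaP cells carrying a maspin promoter-luciferase reporter were treated with compound and read by luciferase activity, in triplicate.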
A general note: In a reporter assay the amount or activity of a reporter protein is the signal.

A further experiment relates to PC-3. Nature of the experiment: Effect on in Maspin expression in human PC3 cells deficient in wild type androgen receptor at 2.5 uM by luciferase reporter gene assay. The format is functional, cell-based. The gist of the method:
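PC-3 cells were transfected with maspin-luc, with or without cotransfected AR. Cells were exposed to DMSO vehicle or compound at 2.5 and 5 μM. Luciferase activity was measured in triplicate.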

For experiment [3], the target named is T1, Androgen receptor (Homo sapiens). Nature of the experiment: Antagonist activity at androgen receptor in human LNCaP cells assessed as increase in Maspin expression incubated for 24 hrs in presence of DHT by RT-PCR.
Experiment [4] concerns the target T2, Glucocorticoid receptor (Homo sapiens) (UniProt P04150).
T2 sequence (whole entry): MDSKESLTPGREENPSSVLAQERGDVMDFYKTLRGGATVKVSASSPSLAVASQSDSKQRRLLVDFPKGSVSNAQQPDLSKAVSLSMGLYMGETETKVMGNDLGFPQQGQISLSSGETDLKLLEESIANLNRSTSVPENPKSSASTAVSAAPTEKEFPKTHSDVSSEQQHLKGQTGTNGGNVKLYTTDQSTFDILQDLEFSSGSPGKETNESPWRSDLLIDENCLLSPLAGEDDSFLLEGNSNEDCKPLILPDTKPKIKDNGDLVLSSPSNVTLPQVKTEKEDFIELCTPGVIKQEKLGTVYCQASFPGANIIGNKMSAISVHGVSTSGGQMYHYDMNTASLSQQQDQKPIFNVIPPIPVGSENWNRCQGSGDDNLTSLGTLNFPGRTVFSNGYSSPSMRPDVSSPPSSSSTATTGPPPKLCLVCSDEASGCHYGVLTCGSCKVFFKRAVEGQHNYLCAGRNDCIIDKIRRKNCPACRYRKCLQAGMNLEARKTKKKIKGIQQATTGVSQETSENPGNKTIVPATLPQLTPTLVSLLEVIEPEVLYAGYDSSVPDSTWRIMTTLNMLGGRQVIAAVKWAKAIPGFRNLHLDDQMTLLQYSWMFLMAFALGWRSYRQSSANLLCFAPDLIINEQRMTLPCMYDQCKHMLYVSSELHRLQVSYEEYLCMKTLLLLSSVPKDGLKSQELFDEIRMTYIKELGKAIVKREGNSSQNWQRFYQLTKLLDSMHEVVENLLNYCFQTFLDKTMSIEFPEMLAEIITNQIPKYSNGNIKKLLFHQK
Kind of experiment: Antagonist activity at glucocorticoid receptor expressed in human PC3 cells assessed as reduction in dexamethasone-induced receptor transactivation at 1 uM by luciferase reporter gene assay. The format is functional, cell-based. The conditions noted are these: PC-3. The gist of the method:
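PC-3 cells express GR endogenously and were transfected only with the MMTV-luc reporter. Compound tested at 1 μM, alone or against transactivation induced by 10 nM dexamethasone. Read-out was luciferase reporter activity.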

In the case of `Cc1coc2c1C(=O)C(=O)c1c-2ccc2c1CCCC2(C)C` [TANSHINONE IIA], the outcome (in the experiment on LNCaP (Homo sapiens); in experiment [1]; in the experiment on PC-3; in experiment [4]) was inactive. Further, the Activity entry in experiment [2] and in experiment [3] was “Dose-dependent effect” each time.
